Ecoli tolC: growth inhibitors of E. coli tolC mutant, primary screen, strain BW25113 ΔtolC::kan, 384-well; OD615; growth inhibition, % at 10 µM (by protocol); actives 2.2% (n = 65,000); AID 573, 2007;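 active = growth inhibition at or above a cutoff equal to the mean over every tested compound plus 3 SD, cut at about 60% in these data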;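 also: growth measured after 20 h incubation at 37 °C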
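Signal: optical density read at 615 nm; Assay system: E. coli ΔtolC::kan strain BW25113; Times: 20 h incubation with compound, 37 °C; Dosing: 10 µM final, single dose.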
PostGolgi ctrl: growth inhibition of yeast control strain, primary screen, counter-screen for post-Golgi transport modulator project | AID 738, 2007 | inhibition, % at 10 µM | efflux-deficient yeast background strain, growth absorbance A615, 16 h | actives 5% (n = 98,000)
E coli WT exp: growth inhibitors of wild-type E. coli, primary screen, strain BW25113, expanded library, OD600 | OD600 absorbance | growth inhibition, % at 100 µM | actives 0.15% (n = 98,000) | AID 710, 2007;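 active = growth inhibition above about 50% at one test dose, limit read from the data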;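 also: growth measured after 20 h incubation at 37 °C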
HePTP inh: inhibitors of human HePTP phosphatase, primary screen, biochemical, absorbance, leukemia target. Tyrosine-protein phosphatase non-receptor type 7 (Homo sapiens), P35236. recombinant HePTP phosphatase activity, OD absorbance. inhibition, % at 20 µM. actives 0.64% (n = 110,000). AID 521, 2006; in the data active = inhibition above about 50%;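 also: plate controls were vehicle for no effect and reference inhibitor for full effect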
PLAP act: PLAP enzyme activators, biochemical, luminescence, HTS. Alkaline phosphatase, placental type (Homo sapiens), P05187. purified PLAP enzyme, luminescent substrate read-out; active compounds read high. actives 1.2% (n = 96,000). activation fold at 20 µM. AID 696, 2007; in the data active = activation fold above about 2
Target sequence (P05187 whole entry, looked up): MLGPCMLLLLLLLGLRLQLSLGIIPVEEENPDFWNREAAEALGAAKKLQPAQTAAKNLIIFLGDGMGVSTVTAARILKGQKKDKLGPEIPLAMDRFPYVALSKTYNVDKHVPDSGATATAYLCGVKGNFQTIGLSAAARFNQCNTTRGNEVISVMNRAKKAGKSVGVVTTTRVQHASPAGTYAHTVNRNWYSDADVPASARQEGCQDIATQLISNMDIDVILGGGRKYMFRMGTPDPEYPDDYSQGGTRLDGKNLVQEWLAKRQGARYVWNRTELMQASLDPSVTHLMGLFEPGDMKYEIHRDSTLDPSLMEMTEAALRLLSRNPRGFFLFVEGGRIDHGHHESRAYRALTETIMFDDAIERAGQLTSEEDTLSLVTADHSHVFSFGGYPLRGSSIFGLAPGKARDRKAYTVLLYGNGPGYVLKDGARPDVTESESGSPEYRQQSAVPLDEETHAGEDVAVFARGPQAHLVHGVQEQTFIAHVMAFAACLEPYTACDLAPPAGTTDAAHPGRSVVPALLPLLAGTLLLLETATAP
PostGolgi yeast: phenotypic screen on post-Golgi transport, primary screen; post-Golgi transport phenotypic cell assay; inhibition, % at 10 µM; actives 0.9% (n = 98,000); AID 739, 2007;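 also: yeast cells grown in 1536-well plates; yeast grown about 18 h at 30C before absorbance read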
* marks the source's active call; other numbers are inactive results; / = not tested or not shown. Rows were chosen to be rich in hits. Some 5.5% of all compounds tested hit in one or more screens of this group. Rule as the data show it, unless noted: active = inhibition above about 30%; inactive = the rest.

SMILES	Ecoli tolC	PostGolgi ctrl	E coli WT exp	HePTP inh	PLAP act	PostGolgi yeast
CCOc1ccc(NC(=O)C2=C(C)NC(=O)NC2c2ccc(OC)cc2OC)cc1 (stereo not given)	/	/	/	-15	/	/
COc1ccc(C2C3=C(CC(C)(C)CC3=O)Oc3ncn(Cc4ccccc4)c(=N)c32)cc1 (stereo not given)	/	11	-11	/	1.4	2
CCOC(=O)C1=C(CC)Nc2ccccc2N=C1NC(=O)Nc1ccccc1OC	-8	37*	-3	11	1	8
COc1ccc(C(NC(C)=O)c2ccc3cccnc3c2O)c(OC)c1 (stereo not given)	-3	/	/	8	2.4*	/
Cc1ccc(-c2csc(NC(=O)CCCC(=O)O)c2C(=O)OC(C)C)cc1	/	/	/	0	/	/
CN(c1ccccc1)c1nc(N2CCCC2)nc(-n2ccnc2)n1	96*	91*	12	-6	1	105*
O=C(Nc1ccc(Cl)cc1)N1CCC(c2nc(-c3ccccc3Cl)no2)CC1	/	40*	-22	/	1.2	11
CCOc1ccccc1NC(=O)CN(c1ccc(C)cc1)S(=O)(=O)c1c(C)noc1C	42	39*	-18	2	0.9	-2
CCCOC(=O)NC(CC)COC(=O)Nc1cc(C)ccc1C (stereo not given)	-8	33*	-1	11	0.9	2
CCOC(=O)c1ccc2c(c1)c1c(n2CC)C(=O)CCC1	/	/	/	-3	/	/
CCc1ccc(N(CC(=O)Nc2nc3ccc(C)cc3s2)S(=O)(=O)c2c(C)noc2C)cc1	/	32*	-19	/	1.5	2
CCCCCCn1c(N2CCN(c3ccccc3)CC2)nc2c1c(=O)n(C)c(=O)n2C	80*	22	-23	8	1.6	-1
Cc1ccc(Cn2c(=O)n(Cc3ccco3)c(=O)c3ccccc32)cc1	-16	7	-2	3	/	5
CCOC(=O)Cc1[nH]nc2c1C(c1cccc(OC)c1OC)C(C#N)=C(N)O2 (stereo not given)	-15	-7	4	8	2.2*	0
c1ccc(-c2nc(-n3ccnc3)nc(-n3ccnc3)n2)cc1	39	11	-6	0	1.5	4
Cc1ccc(S(=O)(=O)Nc2nc3ccccc3nc2NCc2ccco2)cc1	20	13	0	4	1.2	1
O=C(Cn1c(C(=O)N2CCN(C3CCCCC3)CC2)cc2sccc21)c1ccccc1	20	31*	1	-2	1.7	5
CCCc1nc2ccccc2c(=O)n1/N=C/c1c(C)[nH]n(-c2ccc(C)cc2)c1=O	41	0	4	14	2.1*	-3
COc1cccc(C2/C(=C(\O)c3ccc(C)cc3)C(=O)C(=O)N2CCCC(=O)O)c1 (stereo not given)	/	/	/	-4	/	/
O=C(CSc1ccc(Cl)cc1)N1CCN(c2c(Cl)cccc2[N+](=O)[O-])CC1	/	29	-14	/	0.9	41*
COc1ccc(Cl)cc1NC(=O)CN(C)C(C)C(=O)NCC1CCCCC1 (stereo not given)	28	20	-1	-5	1.7	1
N#Cc1cc(-c2ccccc2)nnc1Sc1ccc(Cl)cc1	/	0	-7	/	0.8	2
COc1ccc(-c2nnc(-c3ccc(Br)o3)o2)cc1	/	/	/	-3	/	/
O=C(Nc1ccc(N2CCN(C(=O)c3ccco3)CC2)c(Cl)c1)c1cccs1	71*	28	-17	-8	0.9	-7
O=c1cccccc1NCc1ccccc1	-7	3	18	-11	1	20
SMILES	Ecoli tolC	PostGolgi ctrl	E coli WT exp	HePTP inh	PLAP act	PostGolgi yeast
Cc1cc(C)nc(SCc2ccc(Cl)cc2)n1	/	/	/	2	/	/
C=C(C)Cn1c(SCC)nc2ccccc2c1=O	25	44*	3	6	1	1
O=C(CCc1ccccc1)NCC(=O)N/N=C/C=C/c1ccccc1	/	/	/	-12	/	/
COc1ccc2c(c1)[nH]c1c(N3CCN(Cc4ccc5c(c4)OCO5)CC3)ncnc12	48	1	-3	6	1.9	4
COc1ccc2cc(CN(CC3CCCO3)S(=O)(=O)c3ccccc3Cl)c(=O)[nH]c2c1 (stereo not given)	/	14	2	/	2*	1
O=C(CSc1nnnn1-c1ccccc1)N1CCc2ccccc21	-4	-2	-6	4	0.8	9
CC(C)C[C@H](NC(=O)OC(C)(C)C)c1nnc(SCc2cccc(F)c2)o1	73*	3	-4	-7	1.2	-12
Cc1cc(Cl)cc(C)c1OCCCCN1CCOCC1	-10	-2	8	9	1.4	35*
CCCNc1nc(Nc2ccc(C)cc2)nc(N2CCCC2)n1	/	36*	2	/	1	-5
COc1ccc(OCC(=O)N2CCN(C(=O)Cc3ccccc3)CC2)cc1	-8	0	0	-7	1.2	-1
O=C(Nc1cccc2ccccc12)c1cc([N+](=O)[O-])ccc1Cl	/	/	/	-10	/	/
CC(C)(C)NCC(=O)NCCNc1ccc([N+](=O)[O-])cc1Cl	/	/	/	1	/	/
COc1cccc(-c2nc(N3CCCCC3C)c3ccccc3n2)c1O (stereo not given)	1	75*	-16	8	1.6	18
c1ccc(Cn2c(-c3ccco3)nc3ccccc32)cc1	/	/	/	3	/	/
O=C(C1CCCC1)N(c1ccccc1)C1C=CS(=O)(=O)C1 (stereo not given)	-15	11	2	-6	1.2	2
O=S(=O)(Nc1cccnc1)c1ccc(Cl)cc1	/	8	14	/	1.2	-1
O=C(Oc1ccc(Cl)c2cccnc12)N1CCOCC1	-15	15	-2	10	0.9	12
COC(=O)c1sccc1NC(=O)c1cc2c(s1)CCCC2	61*	4	-4	-8	1.4	-7
COc1ccc(N(CC(=O)NC(C)(C)C)S(C)(=O)=O)cc1	/	/	/	3	/	/
CC(C)C(c1nnnn1C(C)(C)C)N1CCN(c2cccc(Cl)c2)CC1 (stereo not given)	24	90*	-25	4	1.7	6
COc1ccc(NC(=O)COc2ccc(Br)c(C)c2)cc1Cl	/	/	/	11	/	/
C=CCC(CC=C)(NC(=O)/C=C/c1ccccc1)c1ccccc1	/	/	/	0	/	/
CCSc1nnc(Cc2cc(=O)[nH]c(=O)[nH]2)n1-c1cc(C)ccc1C	-5	30*	1	11	1.3	-6
Cc1nnc(SCC(=O)Nc2sccc2C(N)=O)n1Cc1ccccc1	-8	32*	-1	8	1.1	6

Assay outcomes deposited in PubChem by several laboratories.
